ChEMBL document CHEMBL1144020, “Development of prodrug 4-chloro-3-(5-methyl-3-{[4-(2-pyrrolidin-1-ylethoxy)phenyl]amino}-1,2,4-benzotriazin-7-yl)phenyl benzoate (TG100801): a topically administered therapeutic candidate in clinical trials for the treatment of age-related macular degeneration” (J Med Chem, 2008)
Blank lines part the entries; values can stand above or below the molecule they belong to.

Assays:
[1] = target: Proto-oncogene tyrosine-protein kinase Src (Homo sapiens, UniProt P12931); experiment: Inhibition of Src
Chain of Proto-oncogene tyrosine-protein kinase Src (P12931 2-536 limits assumed): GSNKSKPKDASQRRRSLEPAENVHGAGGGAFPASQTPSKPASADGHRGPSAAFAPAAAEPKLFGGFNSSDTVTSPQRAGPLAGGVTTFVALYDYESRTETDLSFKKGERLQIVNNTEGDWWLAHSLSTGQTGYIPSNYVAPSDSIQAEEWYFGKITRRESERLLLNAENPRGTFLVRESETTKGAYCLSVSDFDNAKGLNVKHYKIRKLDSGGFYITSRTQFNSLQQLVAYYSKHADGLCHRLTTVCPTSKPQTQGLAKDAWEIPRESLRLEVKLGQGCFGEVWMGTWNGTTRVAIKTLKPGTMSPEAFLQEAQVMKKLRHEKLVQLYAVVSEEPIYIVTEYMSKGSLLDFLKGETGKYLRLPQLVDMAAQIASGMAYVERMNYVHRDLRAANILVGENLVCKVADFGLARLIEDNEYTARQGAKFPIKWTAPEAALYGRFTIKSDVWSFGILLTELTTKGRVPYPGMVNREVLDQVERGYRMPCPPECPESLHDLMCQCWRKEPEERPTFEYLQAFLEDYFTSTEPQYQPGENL

[2] = target: Vascular endothelial growth factor receptor 2 (Homo sapiens, UniProt P35968); experiment: Inhibition of VEGFR2
Chain of Vascular endothelial growth factor receptor 2 (P35968 whole entry): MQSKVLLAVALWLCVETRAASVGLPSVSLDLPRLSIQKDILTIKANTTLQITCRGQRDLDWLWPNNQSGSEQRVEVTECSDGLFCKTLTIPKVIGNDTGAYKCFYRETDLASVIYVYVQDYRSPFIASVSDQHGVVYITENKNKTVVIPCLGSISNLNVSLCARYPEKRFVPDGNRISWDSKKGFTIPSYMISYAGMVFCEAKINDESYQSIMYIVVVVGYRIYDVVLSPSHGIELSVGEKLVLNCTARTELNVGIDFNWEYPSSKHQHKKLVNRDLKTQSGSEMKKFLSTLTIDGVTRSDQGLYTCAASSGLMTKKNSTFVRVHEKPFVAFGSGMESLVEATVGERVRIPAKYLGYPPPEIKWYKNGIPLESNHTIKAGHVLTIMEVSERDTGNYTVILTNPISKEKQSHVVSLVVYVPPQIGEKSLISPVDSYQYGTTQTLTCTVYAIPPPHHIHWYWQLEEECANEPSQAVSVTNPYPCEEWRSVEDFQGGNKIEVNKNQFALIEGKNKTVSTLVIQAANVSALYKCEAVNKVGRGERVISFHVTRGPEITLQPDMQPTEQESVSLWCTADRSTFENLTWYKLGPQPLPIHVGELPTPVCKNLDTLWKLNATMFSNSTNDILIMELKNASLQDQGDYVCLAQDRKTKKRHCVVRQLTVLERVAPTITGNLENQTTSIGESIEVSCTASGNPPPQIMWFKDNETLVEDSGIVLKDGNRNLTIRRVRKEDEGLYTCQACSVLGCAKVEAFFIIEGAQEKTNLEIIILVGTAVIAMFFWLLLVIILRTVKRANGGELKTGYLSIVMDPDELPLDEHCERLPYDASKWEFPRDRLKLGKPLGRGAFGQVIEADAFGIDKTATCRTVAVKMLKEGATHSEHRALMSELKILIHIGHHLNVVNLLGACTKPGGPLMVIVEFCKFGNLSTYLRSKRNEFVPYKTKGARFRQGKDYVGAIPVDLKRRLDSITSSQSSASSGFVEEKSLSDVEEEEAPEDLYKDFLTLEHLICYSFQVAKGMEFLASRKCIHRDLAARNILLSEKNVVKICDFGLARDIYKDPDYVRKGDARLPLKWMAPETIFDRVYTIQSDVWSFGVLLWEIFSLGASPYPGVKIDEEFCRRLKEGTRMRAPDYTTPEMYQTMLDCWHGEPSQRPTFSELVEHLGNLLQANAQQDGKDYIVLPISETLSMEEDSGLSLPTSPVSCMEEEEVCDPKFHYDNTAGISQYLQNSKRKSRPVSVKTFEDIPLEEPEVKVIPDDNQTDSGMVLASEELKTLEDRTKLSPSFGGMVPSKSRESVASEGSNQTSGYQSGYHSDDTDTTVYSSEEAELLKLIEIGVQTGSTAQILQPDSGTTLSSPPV

[3] = target: Tyrosine-protein kinase Yes (Homo sapiens, UniProt P07947); experiment: Inhibition of YES
Chain of Tyrosine-protein kinase Yes (P07947 whole entry): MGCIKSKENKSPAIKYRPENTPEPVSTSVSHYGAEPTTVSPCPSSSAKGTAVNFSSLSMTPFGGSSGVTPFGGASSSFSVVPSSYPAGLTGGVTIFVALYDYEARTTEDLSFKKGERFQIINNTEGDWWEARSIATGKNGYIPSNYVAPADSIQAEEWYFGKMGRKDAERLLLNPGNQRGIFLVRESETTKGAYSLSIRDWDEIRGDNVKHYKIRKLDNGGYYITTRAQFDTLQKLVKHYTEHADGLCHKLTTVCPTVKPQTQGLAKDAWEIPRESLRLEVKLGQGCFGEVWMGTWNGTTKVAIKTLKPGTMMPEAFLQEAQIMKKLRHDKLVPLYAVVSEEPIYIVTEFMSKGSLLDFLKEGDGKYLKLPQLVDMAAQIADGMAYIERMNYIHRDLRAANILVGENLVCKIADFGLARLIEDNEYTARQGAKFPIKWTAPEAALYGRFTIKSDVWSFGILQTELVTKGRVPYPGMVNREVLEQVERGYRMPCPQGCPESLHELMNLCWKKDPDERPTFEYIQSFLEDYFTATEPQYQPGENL

[4] = Stability at 120 degC after 1 hr; assay type: physicochemical
In short: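 Prodrugs at 0.5% in 0.5% HPMC/5% dextrose, pH 6.7, in closed vials, autoclaved at 120 °C for 1 h. After cooling, percent remaining was assessed by reverse-phase HPLC with diode-array and ELSD detection.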

[5] = Tmax in C57BL/6 mouse retina at 137 nM instilled per eye; assay type: ADME, organism-based; details: topical or ocular, 137 nM per eye
In short: (§1)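 One 10 µL topical drop per eye (70 µg, 137 nmol; 0.7% w/v in 27% w/v PL90G aqueous formulation) to 20 male C57BL/6 mice. Composite sampling, N = 4 per time point at 0.5, 1, 3, 7 and 24 h. Cornea, retina and choroid/sclera eye cup were dissected and plasma taken at euthanasia. LC/MS/MS quantitation; Tmax and Cmax from measured levels; AUC by linear trapezoidal rule on mean data.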

[6] = Cmax in C57BL/6 mouse retina at 137 nM instilled per eye; assay type: ADME, organism-based; design: dose 137 nM, route ophthalmic; details: topical or ocular, 137 nM per eye; in short: as §1
[7] = AUC (0 to 24 hrs) in C57BL/6 mouse retina at 137 nM instilled per eye; assay type: ADME, organism-based; design: time < 24 hr, dose 137 nM, route ophthalmic; details: topical or ocular, 137 nM per eye; in short: as §1
[8] = Tmax in C57BL/6 mouse choroid/sclera at 137 nM instilled per eye; assay type: ADME, organism-based; details: topical or ocular, 137 nM per eye; in short: as §1
[9] = Cmax in C57BL/6 mouse choroid/sclera at 137 nM instilled per eye; assay type: ADME, organism-based; design: dose 137 nM, route ophthalmic; details: topical or ocular, 137 nM per eye; in short: as §1
[10] = Tmax in C57BL/6 mouse cornea at 137 nM instilled per eye; assay type: ADME, organism-based; details: topical or ocular, 137 nM per eye; in short: as §1
[11] = Cmax in C57BL/6 mouse cornea at 137 nM instilled per eye; assay type: ADME, organism-based; design: dose 137 nM, route ophthalmic; details: topical or ocular, 137 nM per eye; in short: as §1
[12] = AUC (0 to 24 hrs) in C57BL/6 mouse cornea at 137 nM instilled per eye; assay type: ADME, organism-based; design: dose 137 nM, time < 24 hr, route ophthalmic; details: topical or ocular, 137 nM per eye; in short: as §1
[13] = AUC (0 to 24 hrs) in C57BL/6 mouse choroid/sclera at 137 nM instilled per eye; assay type: ADME, organism-based; design: time < 24 hr, dose 137 nM, route ophthalmic; details: topical or ocular, 137 nM per eye; in short: as §1
[14] = Tmax in C57BL/6 mouse plasma at 137 nM instilled per eye; assay type: ADME, organism-based; details: topical or ocular, 137 nM per eye; in short: as §1
[15] = Cmax in C57BL/6 mouse plasma at 137 nM instilled per eye; assay type: ADME, organism-based; design: dose 137 nM, route ophthalmic; details: topical or ocular, 137 nM per eye; in short: as §1
[16] = Antiproliferative activity against VEGF-stimulated human RMVEC cells after 48 hrs; assay type: functional, cell-based
In short: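 Human retinal microvascular endothelial cells (~1.5 × 10³/well) were made quiescent for ~48 h in growth-factor-free medium with 10% FBS. Cells were pretreated ~60 min with compound (5–0.00229 or 2–0.00195 µM) in medium with 10% FBS and 50 µg/mL heparin. VEGF 50 ng/mL was added for 48 h at 37 °C/5% CO₂. XTT read at 492/690 nm; IC50 by nonlinear regression.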

[17] = Half life in C57BL/6 mouse administered topically at 0.7% w/v thrice a day; assay type: ADME, organism-based; details: in vivo, topical or ocular
Mus musculus [18] = experiment: Reduction of VEGF-induced retinal leak in BALB/c mouse administered topically at 137 nM q.d; assay type: functional; design: scale not given: the % may be the effect or the level left
Mus musculus [19] = experiment: Reduction of VEGF-induced retinal leak in BALB/c mouse administered topically at 137 nM thrice a day; assay type: functional; design: scale not given: the % may be the effect or the level left
Mus musculus [20] = experiment: Inhibition of FAK-Y861 phosphorylation in mouse at 5 mg/kg

- IC50 [1]: 1.8 nM
- IC50 [2]: 2.2 nM
- IC50 [3]: 0.3 nM
- Stability ([4]; 1 h): Stable
- Tmax at 0.137 µM [5]: 30 min
- Cmax at 0.137 µM [6]: 3.6 µM
- AUC(0-t) at 24 h, 0.137 µM [7]: 3.2 µg·h/mL
- Tmax at 0.137 µM [8]: 30 min
- Cmax at 0.137 µM [9]: 23.4 µM
- Tmax at 0.137 µM [10]: 30 min
- Cmax at 0.137 µM [11]: 64 µM
- AUC(0-t) at 24 h, 0.137 µM [12]: 560 µg·h/mL
- AUC(0-t) at 24 h, 0.137 µM [13]: 240 µg·h/mL
- Tmax at 0.137 µM [14]: 360 min
- Cmax at 0.137 µM [15]: 0.002 µM
- half-life [17]: 30 min
Structure (SMILES): Cc1cc(-c2cc(O)ccc2Cl)cc2nnc(Nc3ccc(OCCN4CCCC4)cc3)nc12
- IC50 [16]: 610 nM
- Activity (Mus musculus [18]): 60%
- Activity (Mus musculus [19]): 85%
- inhibition in vivo at 5 mg/kg (Mus musculus [20]): > 90%

- remaining at 1 h ([4]; read-out: Stability): > 90%
Structure (SMILES): Cc1ccc(C(=O)Oc2ccc(Cl)c(-c3cc(C)c4nc(Nc5ccc(OCCN6CCCC6)cc5)nnc4c3)c2)cc1
